Tests used:
[1] = target: Vascular endothelial growth factor receptor 1 (Homo sapiens) (UniProt P17948); experiment: Inhibition of FLT1 at 3 uM
Method in brief: (§1)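 Single-concentration kinase panel scoring: each value is the percentage of enzyme activity remaining relative to a DMSO-only control. An activity statistically indistinct from DMSO control was scored "no hit".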

[2] = target: Tyrosine-protein kinase Lck (Homo sapiens) (UniProt P06239); experiment: Inhibition of LCK at 3 uM
[3] = target: Receptor-interacting serine/threonine-protein kinase 2 (Homo sapiens) (UniProt O43353); experiment: Inhibition of RIPK2 at 3 uM
[4] = target: Glutamate NMDA receptor (Rattus norvegicus) (UniProt P35439+Q00959+Q00960+Q00961+Q62645+Q8VHN2+Q9R1M7); experiment: Displacement of phencyclidine from rat NMDA receptor at 3 uM; assay type: protein-complex assay
Method in brief: (§2)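 Counter-screen binding/enzyme panel at single 3 μM, n=2; results as percent inhibition. Species per target as listed (rat NMDA, GABAA sites; human receptors, transporters; rabbit ACE).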

[5] = target: Serine/threonine-protein kinase RIO2 (Homo sapiens) (UniProt Q9BVS4); experiment: Inhibition of RIOK2 at 3 uM
Sequence of Serine/threonine-protein kinase RIO2 (Homo sapiens) (Q9BVS4 whole entry, looked up): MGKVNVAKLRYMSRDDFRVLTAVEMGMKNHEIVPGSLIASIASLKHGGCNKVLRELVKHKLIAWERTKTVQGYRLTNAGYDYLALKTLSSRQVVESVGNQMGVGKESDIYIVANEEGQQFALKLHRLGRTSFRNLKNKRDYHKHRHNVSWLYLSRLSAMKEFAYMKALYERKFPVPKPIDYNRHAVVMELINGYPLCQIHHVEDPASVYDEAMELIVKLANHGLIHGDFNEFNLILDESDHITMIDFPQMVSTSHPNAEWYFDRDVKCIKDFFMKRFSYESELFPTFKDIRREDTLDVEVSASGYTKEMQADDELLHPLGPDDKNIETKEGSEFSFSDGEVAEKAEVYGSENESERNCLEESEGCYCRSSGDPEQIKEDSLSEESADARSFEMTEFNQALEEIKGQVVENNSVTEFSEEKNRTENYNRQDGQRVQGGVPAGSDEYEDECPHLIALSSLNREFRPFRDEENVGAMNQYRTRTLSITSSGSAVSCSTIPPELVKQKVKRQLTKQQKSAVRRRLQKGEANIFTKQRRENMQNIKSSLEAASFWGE

[6] = target: Serine/threonine-protein kinase 3 (Homo sapiens) (UniProt Q13188); experiment: Inhibition of MST2 at 3 uM
[7] = target: Acetylcholine receptor subunit alpha (Homo sapiens) (UniProt P02708); experiment: Displacement of bungarotoxin from human nAChR alpha1 receptor at 3 uM
Sequence of Acetylcholine receptor subunit alpha (Homo sapiens) (P02708 whole entry): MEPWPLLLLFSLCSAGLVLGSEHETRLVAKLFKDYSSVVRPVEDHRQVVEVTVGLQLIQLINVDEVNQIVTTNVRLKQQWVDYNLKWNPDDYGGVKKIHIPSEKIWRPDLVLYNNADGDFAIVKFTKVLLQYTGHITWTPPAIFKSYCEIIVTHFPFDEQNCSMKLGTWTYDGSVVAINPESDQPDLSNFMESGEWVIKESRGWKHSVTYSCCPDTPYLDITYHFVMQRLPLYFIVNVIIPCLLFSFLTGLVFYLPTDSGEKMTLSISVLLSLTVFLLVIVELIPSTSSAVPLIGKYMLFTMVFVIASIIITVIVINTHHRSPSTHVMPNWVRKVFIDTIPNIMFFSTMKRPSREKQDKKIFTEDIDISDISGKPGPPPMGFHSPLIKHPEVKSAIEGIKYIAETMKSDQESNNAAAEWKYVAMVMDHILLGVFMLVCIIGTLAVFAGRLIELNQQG
Method in brief: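 Counter-screen of human nicotinic α1 receptor binding, assayed by bungarotoxin displacement.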

[8] = target: Ankyrin repeat and protein kinase domain-containing protein 1 (Homo sapiens) (UniProt Q8NFD2); experiment: Inhibition of ANKK1 at 3 uM
[9] = target: Serine/threonine-protein kinase SIK1 (Homo sapiens) (UniProt P57059); experiment: Inhibition of SNF1LK at 3 uM
[10] = system: Mast/stem cell growth factor receptor Kit (Homo sapiens), P10721 [V559D,T670I]; experiment: Inhibition of KIT V559D,T670I mutant at 3 uM
[11] = target: Activin receptor type-1 (Homo sapiens) (UniProt Q04771); experiment: Inhibition of ACVR1 at 3 uM
[12] = target: Protein kinase C eta type (Homo sapiens) (UniProt P24723); experiment: Inhibition of PRKCH at 3 uM
[13] = target: Tyrosine-protein kinase receptor UFO (Homo sapiens) (UniProt P30530); experiment: Inhibition of AXL at 3 uM
Sequence of Tyrosine-protein kinase receptor UFO (Homo sapiens) (P30530 whole entry): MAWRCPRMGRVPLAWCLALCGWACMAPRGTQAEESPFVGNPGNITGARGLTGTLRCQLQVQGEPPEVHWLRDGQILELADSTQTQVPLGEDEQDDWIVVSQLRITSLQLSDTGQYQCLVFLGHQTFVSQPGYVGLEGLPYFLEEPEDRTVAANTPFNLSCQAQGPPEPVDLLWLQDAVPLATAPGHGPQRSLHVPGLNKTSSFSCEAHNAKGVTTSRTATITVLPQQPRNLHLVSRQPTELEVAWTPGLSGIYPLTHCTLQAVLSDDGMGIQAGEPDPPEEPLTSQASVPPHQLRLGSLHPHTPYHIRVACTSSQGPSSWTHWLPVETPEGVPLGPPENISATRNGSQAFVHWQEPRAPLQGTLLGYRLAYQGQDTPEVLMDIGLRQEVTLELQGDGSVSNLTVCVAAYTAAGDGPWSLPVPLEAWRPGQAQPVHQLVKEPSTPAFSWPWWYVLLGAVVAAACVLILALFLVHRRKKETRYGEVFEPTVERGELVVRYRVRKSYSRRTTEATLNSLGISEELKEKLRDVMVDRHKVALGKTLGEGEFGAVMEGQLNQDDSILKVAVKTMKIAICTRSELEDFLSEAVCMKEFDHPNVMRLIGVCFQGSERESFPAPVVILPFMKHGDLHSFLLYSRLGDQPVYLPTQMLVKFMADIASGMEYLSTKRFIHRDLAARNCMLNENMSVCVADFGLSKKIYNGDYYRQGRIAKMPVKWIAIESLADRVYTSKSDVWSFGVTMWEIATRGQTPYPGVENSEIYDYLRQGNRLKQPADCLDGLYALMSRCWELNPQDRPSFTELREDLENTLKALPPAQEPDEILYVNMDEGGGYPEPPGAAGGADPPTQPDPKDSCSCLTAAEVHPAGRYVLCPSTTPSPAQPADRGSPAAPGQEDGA

[14] = target: Calcium/calmodulin-dependent protein kinase type II subunit delta (Homo sapiens) (UniProt Q13557); experiment: Inhibition of CAMK2D at 3 uM
[15] = target: Tyrosine-protein kinase CSK (Homo sapiens) (UniProt P41240); experiment: Inhibition of CSK at 3 uM
[16] = target: Serine/threonine-protein kinase TAO1 (Homo sapiens) (UniProt Q7L7X3); experiment: Inhibition of TAOK1 at 3 uM
Sequence of Serine/threonine-protein kinase TAO1 (Homo sapiens) (Q7L7X3 whole entry, canonical isoform): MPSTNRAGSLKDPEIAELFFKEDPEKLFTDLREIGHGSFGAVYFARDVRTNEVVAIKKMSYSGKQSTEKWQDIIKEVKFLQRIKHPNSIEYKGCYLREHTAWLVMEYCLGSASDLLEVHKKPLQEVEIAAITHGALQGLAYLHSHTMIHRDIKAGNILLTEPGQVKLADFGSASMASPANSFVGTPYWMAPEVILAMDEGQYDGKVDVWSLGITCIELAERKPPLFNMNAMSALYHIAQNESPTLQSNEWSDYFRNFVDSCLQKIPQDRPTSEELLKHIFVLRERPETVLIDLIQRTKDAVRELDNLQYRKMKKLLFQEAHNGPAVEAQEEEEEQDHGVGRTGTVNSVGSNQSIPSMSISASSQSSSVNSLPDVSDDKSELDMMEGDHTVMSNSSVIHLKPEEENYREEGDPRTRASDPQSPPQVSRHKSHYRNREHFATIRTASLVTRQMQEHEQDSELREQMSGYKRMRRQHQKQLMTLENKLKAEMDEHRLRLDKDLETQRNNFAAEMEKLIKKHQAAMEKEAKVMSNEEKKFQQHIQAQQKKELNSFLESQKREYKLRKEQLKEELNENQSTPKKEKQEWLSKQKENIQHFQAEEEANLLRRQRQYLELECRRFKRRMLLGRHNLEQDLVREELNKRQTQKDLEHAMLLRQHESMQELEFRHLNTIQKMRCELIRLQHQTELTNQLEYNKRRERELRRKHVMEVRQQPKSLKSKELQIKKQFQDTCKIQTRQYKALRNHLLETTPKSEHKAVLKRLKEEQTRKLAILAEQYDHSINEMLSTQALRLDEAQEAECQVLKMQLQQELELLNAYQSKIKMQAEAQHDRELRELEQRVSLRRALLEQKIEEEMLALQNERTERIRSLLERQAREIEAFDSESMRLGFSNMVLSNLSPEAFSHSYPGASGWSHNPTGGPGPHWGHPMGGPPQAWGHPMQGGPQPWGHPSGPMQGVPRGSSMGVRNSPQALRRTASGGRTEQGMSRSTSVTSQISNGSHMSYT

[17] = target: Phosphatidylinositol 4,5-bisphosphate 3-kinase catalytic subunit gamma isoform (Homo sapiens) (UniProt P48736); experiment: Inhibition of PIK3CG at 3 uM
[18] = target: Type-2 angiotensin II receptor (Homo sapiens) (UniProt P50052); experiment: Inhibition of human AT2 receptor at 3 uM; method in brief: as §2
Sequence of Type-2 angiotensin II receptor (Homo sapiens) (P50052 whole entry): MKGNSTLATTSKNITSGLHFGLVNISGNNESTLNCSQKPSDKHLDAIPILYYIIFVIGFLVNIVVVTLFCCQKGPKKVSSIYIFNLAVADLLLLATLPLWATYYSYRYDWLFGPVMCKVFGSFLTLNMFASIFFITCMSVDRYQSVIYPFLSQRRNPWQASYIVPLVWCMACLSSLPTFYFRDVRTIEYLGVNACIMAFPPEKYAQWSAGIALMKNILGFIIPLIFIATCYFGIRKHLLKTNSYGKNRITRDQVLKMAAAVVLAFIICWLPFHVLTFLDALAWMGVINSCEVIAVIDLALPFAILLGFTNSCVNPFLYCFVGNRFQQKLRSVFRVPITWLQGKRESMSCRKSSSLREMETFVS

[19] = target: Delta-type opioid receptor (Homo sapiens) (UniProt P41143); experiment: Inhibition of human delta opioid receptor at 3 uM; method in brief: as §2
[20] = target: MAP kinase-activated protein kinase 2 (Homo sapiens) (UniProt P49137); experiment: Inhibition of MAPKAPK2 at 3 uM
[21] = target: NUAK family SNF1-like kinase 2 (Homo sapiens) (UniProt Q9H093); experiment: Inhibition of SNARK at 3 uM
[22] = target: Casein kinase II subunit alpha' (Homo sapiens) (UniProt P19784); experiment: Inhibition of CSNK2A2 at 3 uM
[23] = target: 5'-AMP-activated protein kinase catalytic subunit alpha-2 (Homo sapiens) (UniProt P54646); experiment: Inhibition of AMPKalpha2 at 3 uM
[24] = target: Bone morphogenetic protein receptor type-2 (Homo sapiens) (UniProt Q13873); experiment: Inhibition of BMPR2 at 3 uM
[25] = target: RAC-alpha serine/threonine-protein kinase (Homo sapiens, UniProt P31749); experiment: Inhibition of AKT1 at 3 uM
[26] = target: MAP kinase-activated protein kinase 5 (Homo sapiens) (UniProt Q8IW41); experiment: Inhibition of MAPKAPK5 at 3 uM
Sequence of MAP kinase-activated protein kinase 5 (Homo sapiens) (Q8IW41 whole entry): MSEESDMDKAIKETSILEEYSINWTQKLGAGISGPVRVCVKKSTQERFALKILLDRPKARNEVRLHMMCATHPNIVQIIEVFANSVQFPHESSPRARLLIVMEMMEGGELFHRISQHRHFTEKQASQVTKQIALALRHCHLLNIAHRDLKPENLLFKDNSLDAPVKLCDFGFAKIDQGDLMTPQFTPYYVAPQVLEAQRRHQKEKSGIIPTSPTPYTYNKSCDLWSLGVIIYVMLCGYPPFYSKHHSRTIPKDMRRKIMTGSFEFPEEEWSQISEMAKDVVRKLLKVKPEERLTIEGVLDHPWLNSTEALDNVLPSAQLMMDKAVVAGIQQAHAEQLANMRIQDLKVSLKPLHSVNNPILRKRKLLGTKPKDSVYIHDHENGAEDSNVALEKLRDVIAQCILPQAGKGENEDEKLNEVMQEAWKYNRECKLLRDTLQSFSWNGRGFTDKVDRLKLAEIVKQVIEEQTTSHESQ

[27] = target: Cyclin-dependent kinase 3 (Homo sapiens) (UniProt Q00526); experiment: Inhibition of CDK3 at 3 uM
[28] = target: Serine/threonine-protein kinase RIO3 (Homo sapiens) (UniProt O14730); experiment: Inhibition of RIOK3 at 3 uM
[29] = target: Mitogen-activated protein kinase 12 (Homo sapiens) (UniProt P53778); experiment: Inhibition of p38-gamma at 3 uM
[30] = target: Cyclin-dependent kinase 16 (Homo sapiens) (UniProt Q00536); experiment: Inhibition of PCTK1 at 3 uM
[31] = target: Inhibitor of nuclear factor kappa-B kinase subunit beta (Homo sapiens) (UniProt O14920); experiment: Inhibition of IKK-beta at 3 uM
[32] = target: Cytoplasmic tyrosine-protein kinase BMX (Homo sapiens) (UniProt P51813); experiment: Inhibition of BMX at 3 uM
[33] = target: Epidermal growth factor receptor (Homo sapiens) (UniProt P04626+P00533+Q15303+P21860); experiment: Inhibition of EGFR S752-I759del mutant at 3 uM; assay type: protein assay; method in brief: as §1
[34] = target: Mitogen-activated protein kinase kinase kinase 5 (Homo sapiens) (UniProt Q99683); experiment: Inhibition of MAP3K5 at 3 uM
[35] = target: Testis-specific serine/threonine-protein kinase 1 (Homo sapiens) (UniProt Q9BXA7); experiment: Inhibition of TSSK1 at 3 uM
Rattus norvegicus = species on record: Rattus norvegicus; conditions: 3 uM
[36] = target: Serine/threonine-protein kinase BRSK2 (Homo sapiens) (UniProt Q8IWQ3); experiment: Inhibition of BRSK2 at 3 uM
[37] = target: Muscarinic acetylcholine receptor M1 (Homo sapiens) (UniProt P11229); experiment: Inhibition of human muscarinic M1 receptor at 3 uM; method in brief: as §2
Sequence of Muscarinic acetylcholine receptor M1 (Homo sapiens) (P11229 whole entry): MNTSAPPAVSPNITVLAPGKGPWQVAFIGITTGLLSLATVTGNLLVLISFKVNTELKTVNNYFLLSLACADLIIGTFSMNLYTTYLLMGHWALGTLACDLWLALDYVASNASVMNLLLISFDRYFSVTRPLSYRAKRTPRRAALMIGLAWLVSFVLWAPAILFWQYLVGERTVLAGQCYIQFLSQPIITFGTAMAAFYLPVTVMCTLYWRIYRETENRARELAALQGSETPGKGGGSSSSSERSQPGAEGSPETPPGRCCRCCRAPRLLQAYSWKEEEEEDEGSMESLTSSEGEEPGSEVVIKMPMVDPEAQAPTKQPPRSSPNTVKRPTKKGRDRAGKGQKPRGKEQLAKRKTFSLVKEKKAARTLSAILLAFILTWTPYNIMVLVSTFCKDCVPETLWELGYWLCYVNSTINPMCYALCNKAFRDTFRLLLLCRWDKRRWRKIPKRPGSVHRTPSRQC

[38] = target: Serine/threonine-protein kinase Nek7 (Homo sapiens) (UniProt Q8TDX7); experiment: Inhibition of NEK7 at 3 uM
Sequence of Serine/threonine-protein kinase Nek7 (Homo sapiens) (Q8TDX7 whole entry, looked up): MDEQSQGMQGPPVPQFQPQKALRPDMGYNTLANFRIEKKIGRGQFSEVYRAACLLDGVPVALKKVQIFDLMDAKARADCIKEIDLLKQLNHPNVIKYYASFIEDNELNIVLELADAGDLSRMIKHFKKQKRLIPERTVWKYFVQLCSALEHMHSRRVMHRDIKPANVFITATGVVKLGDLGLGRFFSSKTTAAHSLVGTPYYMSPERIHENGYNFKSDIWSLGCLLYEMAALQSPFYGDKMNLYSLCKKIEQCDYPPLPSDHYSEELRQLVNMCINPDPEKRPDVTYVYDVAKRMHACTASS

[39] = system: Tyrosine-protein kinase ABL1 (Homo sapiens), P00519 [E255K]; experiment: Inhibition of ABL1E255K mutant at 3 uM
in vivo = conditions: Sprague-Dawley, rat, po, 2 mg/kg
[40] = target: Muscle, skeletal receptor tyrosine-protein kinase (Homo sapiens) (UniProt O15146); experiment: Inhibition of MUSK at 3 uM
[41] = target: Tyrosine-protein kinase receptor TYRO3 (Homo sapiens) (UniProt Q06418); experiment: Inhibition of TYRO3 at 3 uM

Sequence of Tyrosine-protein kinase Lck (Homo sapiens) (P06239 2-509 limits assumed): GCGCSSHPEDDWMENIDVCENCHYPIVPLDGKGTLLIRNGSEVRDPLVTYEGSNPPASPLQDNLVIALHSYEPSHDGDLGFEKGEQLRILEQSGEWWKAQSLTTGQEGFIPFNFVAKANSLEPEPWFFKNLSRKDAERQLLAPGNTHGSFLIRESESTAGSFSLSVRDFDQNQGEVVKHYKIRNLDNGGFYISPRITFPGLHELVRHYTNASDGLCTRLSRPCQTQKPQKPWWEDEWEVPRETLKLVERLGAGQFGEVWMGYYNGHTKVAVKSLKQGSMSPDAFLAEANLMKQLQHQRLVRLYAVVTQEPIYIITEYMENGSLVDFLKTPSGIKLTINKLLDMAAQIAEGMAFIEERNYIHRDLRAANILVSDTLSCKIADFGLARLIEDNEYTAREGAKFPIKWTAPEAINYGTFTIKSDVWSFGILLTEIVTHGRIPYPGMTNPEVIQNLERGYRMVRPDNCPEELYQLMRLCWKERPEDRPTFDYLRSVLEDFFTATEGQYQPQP

CN(C)CCOc1cc(-c2cn[nH]c2)ccc1NC(=O)C1COc2ccccc2O1 (stereo not drawn) [SR-3677]
0%: inhibition (Rattus norvegicus)
-1%: inhibition [18]
6%: inhibition [37]
50 nM: Cmax (in vivo)
7%: inhibition [7]
-2%: inhibition [4]
-9%: inhibition [19]
< 10%: inhibition [1] | inhibition [2] | inhibition [3] | inhibition [5] | inhibition [6] | inhibition [8] | inhibition [9] | inhibition [10] | inhibition [11] | inhibition [12] | inhibition [13] | inhibition [14] | inhibition [15] | inhibition [16] | inhibition [17] | inhibition [20] | inhibition [21] | inhibition [22] | inhibition [23] | inhibition [24] | inhibition [25] | inhibition [26] | inhibition [27] | inhibition [28] | inhibition [29] | inhibition [30] | inhibition [31] | inhibition [32] | inhibition [33] | inhibition [34] | inhibition [35] | inhibition [36] | inhibition [38] | inhibition [39] | inhibition [40] | inhibition [41]

— ChEMBL document CHEMBL1142492 (J Med Chem, 2008)
